From ChEMBL document CHEMBL3734668, “Evaluation of small molecule SecA inhibitors against methicillin-resistant Staphylococcus aureus” (Bioorg Med Chem, 2015)
≈ marks a conversion by molar mass, not a printed value. Calls of active or inactive are those of the source. No cut-off for these calls is given here.

How the values were obtained:
[1] = target: T1, Protein translocase subunit SecA 2 (Staphylococcus aureus (strain NCTC 8325), UniProt Q2FUW6); experiment: Inhibition of Staphylococcus aureus ATCC 35556 SecA2 expressed in Escherichia coli BL21-gammaDE3 assessed as reduction in intrinsic ATPase activity incubated for 3 hrs measured by malachite green colorimetric method
T1 sequence (Q2FUW6 whole entry): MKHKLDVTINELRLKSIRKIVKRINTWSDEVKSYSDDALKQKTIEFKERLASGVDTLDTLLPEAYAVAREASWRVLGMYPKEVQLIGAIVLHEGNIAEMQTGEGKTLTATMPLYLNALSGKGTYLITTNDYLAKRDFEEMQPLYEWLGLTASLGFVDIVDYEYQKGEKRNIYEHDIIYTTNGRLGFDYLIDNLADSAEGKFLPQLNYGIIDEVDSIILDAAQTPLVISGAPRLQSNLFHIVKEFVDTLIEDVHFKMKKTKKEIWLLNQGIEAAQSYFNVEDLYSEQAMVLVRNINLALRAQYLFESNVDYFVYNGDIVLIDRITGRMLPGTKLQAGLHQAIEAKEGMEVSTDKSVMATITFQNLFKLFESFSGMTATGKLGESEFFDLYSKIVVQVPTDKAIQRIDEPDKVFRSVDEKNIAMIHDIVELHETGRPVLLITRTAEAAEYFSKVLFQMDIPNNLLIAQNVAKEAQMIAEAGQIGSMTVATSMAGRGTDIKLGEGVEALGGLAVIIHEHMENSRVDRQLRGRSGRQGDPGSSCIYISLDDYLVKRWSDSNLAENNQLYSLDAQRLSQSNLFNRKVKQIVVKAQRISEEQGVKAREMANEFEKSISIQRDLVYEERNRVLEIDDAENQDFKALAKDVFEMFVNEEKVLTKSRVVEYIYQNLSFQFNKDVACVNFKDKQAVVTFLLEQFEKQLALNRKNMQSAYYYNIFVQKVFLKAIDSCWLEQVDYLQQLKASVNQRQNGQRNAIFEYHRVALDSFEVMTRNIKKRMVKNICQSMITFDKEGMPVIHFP

[2] = system: Staphylococcus aureus; experiment: Bacteriostatic activity against Staphylococcus aureus N315 after 24 hrs; assay type: functional; settings: N315, 24 h
Summary of the method: (§1)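 Broth microdilution MIC per CLSI guidance in LB, 37 °C, shaking 250 rpm, 24 hr; run in triplicate in three separate experiments. MIC taken as lowest inhibitor concentration with no growth. Compounds from DMSO stocks; untreated controls carry equal DMSO.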

[3] = target: T2, Protein translocase subunit SecA 1 (Staphylococcus aureus (strain NCTC 8325), UniProt O06446); experiment: Inhibition of Staphylococcus aureus ATCC 35556 SecA1 liposomal ion channel activity in Xenopus laevis oocytes incubated for 3 hrs measured by recording ion current for 1 min; assay type: cell-based
T2 sequence (O06446 whole entry): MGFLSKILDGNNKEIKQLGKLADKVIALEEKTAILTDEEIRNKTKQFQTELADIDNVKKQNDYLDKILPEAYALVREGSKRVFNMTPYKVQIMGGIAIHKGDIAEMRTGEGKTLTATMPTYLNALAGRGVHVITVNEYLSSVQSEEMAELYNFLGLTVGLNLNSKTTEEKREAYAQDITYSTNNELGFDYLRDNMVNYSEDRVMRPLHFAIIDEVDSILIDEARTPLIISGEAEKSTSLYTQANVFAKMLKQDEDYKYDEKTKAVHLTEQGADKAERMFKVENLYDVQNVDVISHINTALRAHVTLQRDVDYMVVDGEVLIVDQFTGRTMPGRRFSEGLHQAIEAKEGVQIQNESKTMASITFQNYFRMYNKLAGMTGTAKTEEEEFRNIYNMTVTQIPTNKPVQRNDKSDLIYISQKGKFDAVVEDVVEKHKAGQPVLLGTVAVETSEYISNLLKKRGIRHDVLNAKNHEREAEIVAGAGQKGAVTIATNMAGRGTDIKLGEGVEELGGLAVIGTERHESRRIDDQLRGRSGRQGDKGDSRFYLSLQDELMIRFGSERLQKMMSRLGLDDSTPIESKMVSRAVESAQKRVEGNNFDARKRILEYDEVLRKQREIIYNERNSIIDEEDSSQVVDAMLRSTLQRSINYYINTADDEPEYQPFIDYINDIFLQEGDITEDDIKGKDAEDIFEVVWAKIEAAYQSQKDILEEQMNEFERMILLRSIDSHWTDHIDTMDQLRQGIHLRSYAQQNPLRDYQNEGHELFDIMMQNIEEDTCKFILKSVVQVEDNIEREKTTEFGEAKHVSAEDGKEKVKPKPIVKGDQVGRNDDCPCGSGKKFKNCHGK
Summary of the method: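 Xenopus laevis oocytes injected at animal pole with 50 nl containing 120 ng liposomes, 120 ng SaSecA1, 14 ng proOmpA, 2 mM ATP, 1 mM Mg(OAc)2 plus varying inhibitor. Incubated 3 hr at 23 °C, then ion current recorded continuously 1 min.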

[4] = system: Staphylococcus aureus; experiment: Bacteriostatic activity against Staphylococcus aureus Mu3 after 24 hrs; assay type: functional; settings: Mu3, 24 h; summary of the method: as §1
[5] = system: Staphylococcus aureus; experiment: Bacteriostatic activity against Staphylococcus aureus Mu50 after 24 hrs; assay type: functional; settings: Mu50, 24 h
Summary of the method: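 Broth microdilution per CLSI guidelines in LB. Inhibitor added to dilute early-log culture (OD600 ≈ 0.05), 37 °C, 250 rpm, 24 hrs. Run in triplicate in three separate experiments. MIC read as the lowest concentration with no growth.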

[6] = target: T2, Protein translocase subunit SecA 1; experiment: Inhibition of Staphylococcus aureus ATCC 35556 SecA1 expressed in Escherichia coli BL21-gammaDE3 assessed as reduction in intrinsic ATPase activity incubated for 3 hrs measured by malachite green colorimetric method
[7] = system: Staphylococcus aureus; experiment: Bacteriostatic activity against Staphylococcus aureus Newman after 24 hrs; assay type: functional; summary of the method: as §1
[8] = system: Staphylococcus aureus; experiment: Bacteriostatic activity against Staphylococcus aureus ATCC 6538 after 24 hrs; assay type: functional; settings: ATCC 6538, 24 h
[9] = target: T3, Protein translocase subunit SecA 1 (Staphylococcus aureus (strain NCTC 8325)) (UniProt O06446); experiment: Binding affinity to SecA1 in Staphylococcus aureus ATCC 6538 whole cell lysate incubated for 1 hr by Streptavidin-based pull down assay
T3 sequence (whole entry): T2 sequence (O06446 whole entry)
Summary of the method: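 Lysate precleared on streptavidin magnetic beads (4 °C, 1 hr), then rolled ±400 μM biotinylated probe at 4 °C, 1 hr. Beads washed three times, boiled in SDS buffer; SaSecA1 detected by Western blot using cross-reacting EcSecA antibody.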

[10] = Inhibition of Escherichia coli SecA N68 mutant ATPase activity
[11] = system: Staphylococcus aureus; experiment: Bacteriostatic activity against Staphylococcus aureus K2361 overexpressing NorA; assay type: functional; summary of the method: as §1
[12] = system: Staphylococcus aureus; experiment: Bacteriostatic activity against Staphylococcus aureus K2068 overexpressing MepA; assay type: functional; summary of the method: as §1
[13] = system: Staphylococcus aureus; experiment: Bacteriostatic activity against MepA deficient Staphylococcus aureus K2908; assay type: functional; summary of the method: as §1
[14] = system: Staphylococcus aureus; experiment: Bacteriostatic activity against NorA deficient Staphylococcus aureus K1758; assay type: functional; summary of the method: as §1
[15] = system: Staphylococcus aureus; experiment: Bacteriostatic activity against wild type Staphylococcus aureus 8325-4; assay type: functional; summary of the method: as §1

Compound `Oc1ccc2c(c1)Oc1cc(O)ccc1C2C1CCCC1` has an IC50 [1] of 30 µM, an MIC [2] of 14 µg/mL (≈ 49.6 µM) and an IC50 [3] of 2 µM. The MIC [4] was 14 µg/mL (≈ 49.6 µM), the MIC [5] was 14 µg/mL (≈ 49.6 µM) and the IC50 [6] was 35 µM. For the same compound, the MIC [7] was 7 µg/mL (≈ 24.8 µM) and the MIC [8] was 11 µg/mL (≈ 39 µM).

For `CN(C)[C@@H]1C(O)=C(C(N)=O)C(=O)[C@@]2(O)C(O)=C3C(=O)c4c(O)cccc4[C@@](C)(O)[C@H]3C[C@@H]12` [TETRACYCLINE], the MIC [5] was 63 µg/mL (≈ 142 µM).

With `O=C(CCCC[C@@H]1SC[C@@H]2NC(=O)N[C@@H]21)NCCCCCCC1c2ccc(O)cc2Oc2cc(O)ccc21` the Activity [9] was “Active” and the IC50 [10] was 90 µM.

Compound `CC1(C)S[C@@H]2[C@H](NC(=O)[C@H](N)c3ccccc3)C(=O)N2[C@H]1C(=O)O` [AMPICILLIN] has an MIC [5] of 1000 µg/mL (≈ 2860 µM).

`CCn1cc(C(=O)O)c(=O)c2cc(F)c(N3CCNCC3)cc21` [NORFLOXACIN] showed an MIC [5] of 250 µg/mL (≈ 783 µM).

With `CN[C@@H](CC(C)C)C(=O)N[C@H]1C(=O)N[C@@H](CC(N)=O)C(=O)N[C@H]2C(=O)N[C@H]3C(=O)N[C@H](C(=O)N[C@@H](C(=O)O)c4cc(O)cc(O)c4-c4cc3ccc4O)[C@H](O)c3ccc(c(Cl)c3)Oc3cc2cc(c3O[C@H]2O[C@@H](CO)[C@H](O)[C@@H](O)[C@@H]2O[C@@H]2C[C@@](C)(N)[C@@H](O)[C@@H](C)O2)Oc2ccc(cc2Cl)[C@H]1O` the MIC [5] was 8 µg/mL (≈ 5.52 µM).

Work on `CC[C@H]1OC(=O)[C@H](C)[C@@H](O[C@H]2C[C@@](C)(OC)[C@@H](O)[C@H](C)O2)[C@H](C)[C@@H](O[C@@H]2O[C@H](C)C[C@H](N(C)C)[C@H]2O)[C@](C)(O)C[C@@H](C)C(=O)[C@H](C)[C@@H](O)[C@]1(C)O` [ERYTHROMYCIN] yielded an MIC [5] greater than 1250 µg/mL.

With `CO[C@H]1/C=C/O[C@@]2(C)Oc3c(C)c(O)c4c(O)c(c(/C=N/N5CCN(C)CC5)c(O)c4c3C2=O)NC(=O)/C(C)=C\C=C\[C@H](C)[C@H](O)[C@@H](C)[C@@H](O)[C@@H](C)[C@H](OC(C)=O)[C@@H]1C` [RIFAMPIN] the MIC [5] was greater than 1000 µg/mL.

With `O=C([O-])c1c(Cl)c(Cl)c(Cl)c(Cl)c1-c1c2cc(I)c(=O)c(I)c-2oc2c(I)c([O-])c(I)cc12.[Na+].[Na+]` [ROSE BENGAL SODIUM] the IC50 [1] was 2 µM, the MIC [2] was 21 µg/mL and the MIC [11] was 35 µg/mL. It also gave an MIC [12] of 15 µg/mL, an MIC [13] of 11 µg/mL and an MIC [4] of 59 µg/mL. It also gave an MIC [14] of 22 µg/mL, an MIC [7] of 51 µg/mL and an MIC [15] of 13 µg/mL.

`NC[C@H]1O[C@H](O[C@H]2[C@H](O)[C@@H](O[C@H]3O[C@H](CO)[C@@H](O)[C@H](N)[C@H]3O)[C@H](N)C[C@@H]2N)[C@H](O)[C@@H](O)[C@@H]1O` [KANAMYCIN] showed an MIC [5] of 1000 µg/mL (≈ 2060 µM).
